Measurements reported in ChEMBL document CHEMBL1137737, “Synthesis, antimicrobial and cytotoxic activities of 1,3,4-oxadiazoles, 1,3,4-thiadiazoles and 1,2,4-triazoles” (Eur J Med Chem, 2009).
≈ marks a conversion by molar mass, not a printed value.

Columns and labels:
Type in all cases: functional
[1] = tested on: Klebsiella pneumoniae; assay: Antibacterial activity against Klebsiella pneumoniae NCIM 2957 at 100 ug/disk after 24 hrs by agar disc-diffusion method; conditions: NCIM 2957, 24 h, read-out: DIZ
Summary of the method: (§1)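 Sterile 6 mm filter-paper discs are soaked in compound solution in DMSO and placed on nutrient agar plates already inoculated with each organism. Plates are incubated at 37 °C. The diameter of the growth-inhibition zone is read after 24 h for bacteria and after 48 h for fungi.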

[2] = tested on: Curvularia lunata; assay: Antifungal activity against Curvularia lunata NCIM 716 at 200 ug/disk after 48 hrs by agar disc-diffusion method; conditions: NCIM 716, 48 h, read-out: DIZ; summary of the method: as §1
[3] = tested on: Staphylococcus aureus; assay: Antibacterial activity against Staphylococcus aureus NCIM 5021 at 200 ug/disk after 24 hrs by agar disc-diffusion method; conditions: NCIM 5021, 24 h, read-out: DIZ; summary of the method: as §1
[4] = tested on: Fusarium solani; assay: Antifungal activity against Fusarium solani NCIM 1330 at 100 ug/disk after 48 hrs by agar disc-diffusion method; conditions: NCIM 1330, 48 h, read-out: DIZ; summary of the method: as §1
[5] = tested on: Proteus vulgaris; assay: Antibacterial activity against Proteus vulgaris NCIM 2027 at 100 ug/disk after 24 hrs by agar disc-diffusion method; conditions: NCIM 2027, 24 h, read-out: DIZ; summary of the method: as §1
[6] = tested on: Curvularia lunata; assay: Antifungal activity against Curvularia lunata NCIM 716 after 48 hrs by microdilution susceptibility method; conditions: NCIM 716, 48 h
Summary of the method: (§2)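 This is a microdilution susceptibility test. Organism suspensions are inoculated into wells holding the dilution series, then incubated at 36 °C for 24 h (bacteria) or 48 h (fungi). MIC is the lowest concentration giving no turbidity, i.e. complete inhibition of visible growth.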

[7] = tested on: Bacillus subtilis; assay: Antibacterial activity against Bacillus subtilis NCIM 2063 at 100 ug/disk after 24 hrs by agar disc-diffusion method; conditions: NCIM 2063, 24 h, read-out: DIZ; summary of the method: as §1
[8] = tested on: Staphylococcus aureus; assay: Antibacterial activity against Staphylococcus aureus NCIM 5021 at 100 ug/disk after 24 hrs by agar disc-diffusion method; conditions: NCIM 5021, 24 h, read-out: DIZ; summary of the method: as §1
[9] = tested on: Aspergillus niger; assay: Antifungal activity against Aspergillus niger NCIM 596 at 200 ug/disk after 48 hrs by agar disc-diffusion method; conditions: NCIM 596, 48 h, read-out: DIZ; summary of the method: as §1
[10] = tested on: Fusarium solani; assay: Antifungal activity against Fusarium solani NCIM 1330 after 48 hrs by microdilution susceptibility method; conditions: NCIM 1330, 48 h; summary of the method: as §2
[11] = tested on: Bacillus subtilis; assay: Antibacterial activity against Bacillus subtilis NCIM 2063 at 200 ug/disk after 24 hrs by agar disc-diffusion method; conditions: NCIM 2063, 24 h, read-out: DIZ; summary of the method: as §1
[12] = tested on: Fusarium solani; assay: Antifungal activity against Fusarium solani NCIM 1330 at 200 ug/disk after 48 hrs by agar disc-diffusion method; conditions: NCIM 1330, 48 h, read-out: DIZ; summary of the method: as §1
[13] = tested on: Aspergillus niger; assay: Antifungal activity against Aspergillus niger NCIM 596 at 100 ug/disk after 48 hrs by agar disc-diffusion method; conditions: NCIM 596, 48 h, read-out: DIZ; summary of the method: as §1
[14] = tested on: Proteus vulgaris; assay: Antibacterial activity against Proteus vulgaris NCIM 2027 at 200 ug/disk after 24 hrs by agar disc-diffusion method; conditions: NCIM 2027, 24 h, read-out: DIZ; summary of the method: as §1
[15] = tested on: Curvularia lunata; assay: Antifungal activity against Curvularia lunata NCIM 716 at 100 ug/disk after 48 hrs by agar disc-diffusion method; conditions: NCIM 716, 48 h, read-out: DIZ; summary of the method: as §1
[16] = tested on: Klebsiella pneumoniae; assay: Antibacterial activity against Klebsiella pneumoniae NCIM 2957 at 200 ug/disk after 24 hrs by agar disc-diffusion method; conditions: NCIM 2957, 24 h, read-out: DIZ; summary of the method: as §1
[17] = tested on: Proteus vulgaris; assay: Antibacterial activity against Proteus vulgaris NCIM 2027 after 24 hrs by microdilution susceptibility method; conditions: NCIM 2027, 24 h; summary of the method: as §2
[18] = tested on: Staphylococcus aureus; assay: Antibacterial activity against Staphylococcus aureus NCIM 5021 after 24 hrs by microdilution susceptibility method; conditions: NCIM 5021, 24 h; summary of the method: as §2
[19] = tested on: Aspergillus niger; assay: Antifungal activity against Aspergillus niger NCIM 596 after 48 hrs by microdilution susceptibility method; conditions: NCIM 596, 48 h; summary of the method: as §2
[20] = tested on: Bacillus subtilis; assay: Antibacterial activity against Bacillus subtilis NCIM 2063 after 24 hrs by microdilution susceptibility method; conditions: NCIM 2063, 24 h; summary of the method: as §2
[21] = tested on: Klebsiella pneumoniae; assay: Antibacterial activity against Klebsiella pneumoniae NCIM 2957 after 24 hrs by microdilution susceptibility method; conditions: NCIM 2957, 24 h; summary of the method: as §2

Compound | zone of inhibition at 100 µg/disc [1] [mm] | zone of inhibition at 200 µg/disc [2] [mm] | zone of inhibition at 200 µg/disc [3] [mm] | zone of inhibition at 100 µg/disc [4] [mm] | zone of inhibition at 100 µg/disc [5] [mm] | MIC [6] [µg/mL] | zone of inhibition at 100 µg/disc [7] [mm] | zone of inhibition at 100 µg/disc [8] [mm] | zone of inhibition at 200 µg/disc [9] [mm] | MIC [10] [µg/mL] | zone of inhibition at 200 µg/disc [11] [mm] | zone of inhibition at 200 µg/disc [12] [mm] | zone of inhibition at 100 µg/disc [13] [mm] | zone of inhibition at 200 µg/disc [14] [mm] | zone of inhibition at 100 µg/disc [15] [mm] | zone of inhibition at 200 µg/disc [16] [mm] | MIC [17] [µg/mL] | MIC [18] [µg/mL] | MIC [19] [µg/mL] | MIC [20] [µg/mL] | other results
O=S(=O)(Cc1ccccc1)Cc1nnc(-c2ccccc2)s1 | 17 | 23 | 29 | 18 | 16 | 200 (≈ 605 µM) | 22 | 24 | 19 | 200 (≈ 605 µM) | 25 | 20 | 16 | 24 | 21 | 22 | 400 (≈ 1210 µM) | 200 (≈ 605 µM) | 200 (≈ 605 µM) | 200 (≈ 605 µM) | MIC [21]: 200 µg/mL (≈ 605 µM)
O=S(=O)(Cc1ccc(Cl)cc1)Cc1nnc(-c2ccccc2Cl)s1 | 20 | 27 | 33 | 28 | 20 | 100 (≈ 250 µM) | 27 | 29 | 23 | 100 (≈ 250 µM) | 31 | 31 | 20 | 23 | 25 | 24 | 200 (≈ 501 µM) | 50 (≈ 125 µM) | 100 (≈ 250 µM) | 100 (≈ 250 µM) | MIC [21]: 100 µg/mL (≈ 250 µM)
Nn1c(CS(=O)(=O)Cc2ccc(Cl)cc2)nnc1-c1ccccc1 | 27 | 27 | 31 | 24 | 26 | 200 (≈ 551 µM) | 28 | 27 | 20 | 100 (≈ 276 µM) | 33 | 26 | 18 | 29 | 24 | 29 | 200 (≈ 551 µM) | 100 (≈ 276 µM) | 200 (≈ 551 µM) | 100 (≈ 276 µM) | MIC [21]: 200 µg/mL (≈ 551 µM)
O=S(=O)(Cc1ccc(Cl)cc1)Cc1nnc(-c2ccccc2)s1 | 19 | 25 | 30 | 24 | 17 | 200 (≈ 548 µM) | 24 | 28 | 20 | 200 (≈ 548 µM) | 28 | 27 | 17 | 22 | 23 | 23 | 200 (≈ 548 µM) | 100 (≈ 274 µM) | 200 (≈ 548 µM) | 200 (≈ 548 µM) | MIC [21]: 200 µg/mL (≈ 548 µM)
Nn1c(CS(=O)(=O)Cc2ccccc2)nnc1-c1ccccc1 | 18 | 24 | 24 | 19 | 17 | 200 (≈ 609 µM) | 23 | 22 | 21 | 200 (≈ 609 µM) | 26 | 21 | 17 | 22 | 22 | 22 | 200 (≈ 609 µM) | 400 (≈ 1220 µM) | 400 (≈ 1220 µM) | 400 (≈ 1220 µM) | MIC [21]: 200 µg/mL (≈ 609 µM)
Nn1c(CS(=O)(=O)Cc2ccccc2)nnc1-c1ccccc1Cl | 24 | 20 | 32 | 21 | 26 | 100 (≈ 276 µM) | 30 | 29 | 21 | 100 (≈ 276 µM) | 34 | 23 | 17 | 29 | 18 | 28 | 200 (≈ 551 µM) | 100 (≈ 276 µM) | 100 (≈ 276 µM) | 200 (≈ 551 µM) | MIC [21]: 200 µg/mL (≈ 551 µM)
O=S(=O)(Cc1nnc(-c2ccccc2Cl)s1)c1ccc(Cl)cc1 | 16 | 22 | 23 | 20 | 19 | 200 (≈ 519 µM) | 19 | 21 | 21 | 200 (≈ 519 µM) | 23 | 24 | 17 | 21 | 19 | 19 | 400 (≈ 1040 µM) | 200 (≈ 519 µM) | 200 (≈ 519 µM) | 200 (≈ 519 µM) | MIC [21]: 400 µg/mL (≈ 1040 µM)
Nn1c(CS(=O)(=O)c2ccc(Cl)cc2)nnc1-c1ccccc1 | 17 | 25 | 23 | 21 | 18 | 200 (≈ 573 µM) | 17 | 19 | 22 | 200 (≈ 573 µM) | 20 | 24 | 19 | 21 | 22 | 19 | 400 (≈ 1150 µM) | 400 (≈ 1150 µM) | 200 (≈ 573 µM) | 400 (≈ 1150 µM) | –
O=S(=O)(Cc1ccccc1)Cc1nnc(-c2ccccc2Cl)s1 | 19 | 21 | 29 | 20 | 18 | 200 (≈ 548 µM) | 25 | 26 | 19 | 200 (≈ 548 µM) | 28 | 23 | 16 | 22 | 19 | 23 | 200 (≈ 548 µM) | 100 (≈ 274 µM) | 200 (≈ 548 µM) | 200 (≈ 548 µM) | MIC [21]: 200 µg/mL (≈ 548 µM)
O=C(N[C@H](CO)[C@H](O)c1ccc([N+](=O)[O-])cc1)C(Cl)Cl [CHLORAMPHENICOL] | 37 | – | 41 | – | 42 | – | 38 | 35 | – | – | 44 | – | – | 45 | – | 42 | 12.5 (≈ 38.7 µM) | 6.25 (≈ 19.3 µM) | – | 6.25 (≈ 19.3 µM) | MIC [21]: 6.25 µg/mL (≈ 19.3 µM)
